High-throughput results: PubChem BioAssay, several laboratories
Compounds with a hit are over-represented: about 2.9% of the library has one in this group of screens.
MEKK3 PB1 HTS = raises or lowers MEK5 binding to the human MEKK3 PB1 domain; bead-based flow cytometry, Alexa488-MEK5 binding to MEKK3; actives lie on both sides; 0 = blocked by unlabeled MEK5, 100 = vehicle; hit rate 1.4% among 290,000; AID 1529; Q99759; binding response (% of control), % at 10 µM;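 active = binding response more than 3 SD above or below the average of its plate-row segment, actives on both sides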;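 note: Alexa488 bead fluorescence after subtracting the streptavidin-only scavenger bead signal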
Apaf1 inhib = human Apaf-1 inhibition | O14727 | inhibition, % at 20 µM | hit rate 0.71% among 330,000 | reconstituted apoptosome caspase-3 activity, DEVD-Rh110 fluorescence; active = inhibition of at least 40% at 20 µM
Target sequence (O14727 whole entry, looked up): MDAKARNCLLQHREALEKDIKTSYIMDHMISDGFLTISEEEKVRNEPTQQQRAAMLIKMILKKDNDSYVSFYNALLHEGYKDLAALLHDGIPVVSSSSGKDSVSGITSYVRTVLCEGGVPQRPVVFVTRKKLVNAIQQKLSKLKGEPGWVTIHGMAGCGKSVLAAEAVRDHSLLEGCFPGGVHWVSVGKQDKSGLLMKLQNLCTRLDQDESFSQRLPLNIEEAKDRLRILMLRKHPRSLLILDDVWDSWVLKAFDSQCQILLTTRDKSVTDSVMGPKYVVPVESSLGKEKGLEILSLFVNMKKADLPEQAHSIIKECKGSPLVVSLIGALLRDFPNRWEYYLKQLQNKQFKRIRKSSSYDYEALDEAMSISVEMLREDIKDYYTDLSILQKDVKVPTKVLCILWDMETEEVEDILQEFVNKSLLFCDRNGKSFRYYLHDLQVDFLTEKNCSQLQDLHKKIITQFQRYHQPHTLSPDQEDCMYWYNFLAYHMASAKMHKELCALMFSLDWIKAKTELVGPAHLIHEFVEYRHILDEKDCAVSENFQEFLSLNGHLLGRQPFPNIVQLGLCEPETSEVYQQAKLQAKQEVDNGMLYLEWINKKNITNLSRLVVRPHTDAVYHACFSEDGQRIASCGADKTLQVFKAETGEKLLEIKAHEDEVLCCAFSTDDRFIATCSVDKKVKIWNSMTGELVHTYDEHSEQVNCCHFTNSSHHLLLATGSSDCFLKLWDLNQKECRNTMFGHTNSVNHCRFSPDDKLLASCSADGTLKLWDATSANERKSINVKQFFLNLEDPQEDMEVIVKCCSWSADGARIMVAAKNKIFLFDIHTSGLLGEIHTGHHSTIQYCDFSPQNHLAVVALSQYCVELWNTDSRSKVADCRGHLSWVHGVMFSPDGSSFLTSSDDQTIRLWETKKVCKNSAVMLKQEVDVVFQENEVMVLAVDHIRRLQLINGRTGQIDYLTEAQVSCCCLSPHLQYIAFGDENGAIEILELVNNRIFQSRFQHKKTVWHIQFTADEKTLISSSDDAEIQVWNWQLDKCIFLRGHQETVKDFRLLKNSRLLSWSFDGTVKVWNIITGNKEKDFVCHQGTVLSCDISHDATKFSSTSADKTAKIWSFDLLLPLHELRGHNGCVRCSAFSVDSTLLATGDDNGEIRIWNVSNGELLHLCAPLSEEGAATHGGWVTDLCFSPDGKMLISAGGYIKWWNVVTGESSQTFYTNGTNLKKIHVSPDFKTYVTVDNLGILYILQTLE
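Assay system: Apoptosome proteins | Medium: pH 7.5 Hepes buffer with CHAPS, BSA, DTT | Also added: Cytochrome c and DEVD-Rh110 substrate | Times: 30 min plus 50 min, RT | Detection: Rhodamine 110 fluorescence at Ex 480/Em 540 nm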
MEKK2 WT-MEK5 = raises or lowers MEK5 binding to wildtype human MEKK2 PB1 domain | Q9Y2U5 | bead flow cytometry, Alexa488-MEK5 binding to MEKK2 WT; actives lie on both sides | binding response (% of control), % at 10 µM | hit rate 1.1% among 290,000 | AID 1531; in the data active = binding response below about 67% or above about 130%
UBC13 polyUb = blocks human UBC13 polyubiquitin chain formation; P61088; TR-FRET; inhibition, % at 20 µM; hit rate 0.47% among 330,000; AID 485273; in the data active = inhibition above about 45%, passing the limit was not always enough
MEKK2 mut-MEK5 = signal of MEK5 binding to mutant human MEKK2 PB1 domain; AID 1530; hit rate 0.35% among 290,000; percent response, % at 10 µM; bead flow cytometry, Alexa488-MEK5 binding to MEKK2 mutant; in the data active = percent response above about 24%, passing the limit was not always enough
Of the large screens only hits and unclear results are named; the others gave an inactive call; [ ] = remark or other dose.

Cc1cccc2nc(-c3cccnc3)c(NCCC(C)C)n12	MEKK2 WT-MEK5 -11.0
COc1ccc(/C=C/C(=O)NCC(=O)N2CCC(N(C)CCN3CCOCC3)CC2)cc1OC	none
CCC(C)Nc1ccc(NC(C)CC)cc1 (stereo not given)	Apaf1 inhib 42.7 (no result: MEKK3 PB1 HTS, MEKK2 WT-MEK5, MEKK2 mut-MEK5)
CCN1CCCC1CNC(=O)c1ccc2c(c1)NC(=O)/C(=C\c1ccc(C)cc1)S2 (stereo not given)	MEKK2 WT-MEK5 194.0, MEKK2 mut-MEK5 43.0
CC1CCN(C(=O)CSc2nnc(Cn3c(=O)sc4ccccc43)n2C)CC1	Apaf1 inhib 42.6
CCOC(=O)Cc1csc(N/C(=N/S(=O)(=O)c2ccc(Cl)cc2)c2ccccc2)n1	Apaf1 inhib 63.2
CCN(CC)c1ccc(/C=C2/C(=O)N(c3ccc([N+](=O)[O-])cc3)N=C2N2CCOCC2)cc1	Apaf1 inhib 56.0 (no result: MEKK3 PB1 HTS, MEKK2 WT-MEK5, MEKK2 mut-MEK5)
CCOC(=O)C1CCCN(c2cc(NCCCO)c([N+](=O)[O-])c3nonc23)C1 (stereo not given)	Apaf1 inhib 40
C[C@H](NC(=O)N1CCn2c1nc1ccccc12)C(=O)N1CCCCC1	none
O=C(NC1CCCCC1)c1cc(N2C(=O)CCC2=O)ccc1Cl	none
O=C1CC(CC(=O)N/N=C/c2ccccc2[N+](=O)[O-])=NN1	Apaf1 inhib 46
CC(C)C(OC(=O)c1cccc(S(=O)(=O)NCC(F)(F)F)c1)C(=O)NC(N)=O (stereo not given)	none
COc1ccc(-n2nc(C(=O)NCC(=O)NCCCN3CCOCC3)c3ccccc3c2=O)cc1OC	none
C=CCN1C(=O)C2(NNc3ccccc3O2)c2ccccc21 (stereo not given)	none
CCOC(=O)C1CCCN(C(=O)c2cccc(NC(=O)C(CC)CC)c2)C1 (stereo not given)	none
COc1cccc2cc(C(=O)C3=C(O)C(=O)N(c4cc(C)on4)C3c3cccs3)oc12 (stereo not given)	MEKK2 WT-MEK5 -11.0
CN(C)c1ccc(NC(=O)COC(=O)Cn2nnc3ccccc32)cc1	none
Cc1ccc2nc(N(CCCN(C)C)C(=O)c3ccc(S(=O)(=O)N4CCOCC4)cc3)sc2c1	none
COc1ccc(S(=O)(=O)N2CCN=C2SCc2cccc(C)c2)cc1	none
Cc1c(C2=CCN(S(=O)(=O)c3ccc(Br)cc3)CC2)c2ccccc2n1C	none
COc1ccc2cc(OC)c(C(=O)N3CCOCC3)cc2c1	MEKK2 WT-MEK5 -7.0
CC1(c2ccc([N+](=O)[O-])cc2)NC(=O)N(CC(=O)Nc2ccc(N3CCCCC3)cc2)C1=O (stereo not given)	none (no result: MEKK3 PB1 HTS, MEKK2 WT-MEK5, MEKK2 mut-MEK5)
CCc1nccn1CCC(=O)NC1CCCc2c1cnn2-c1ccc(F)cc1F (stereo not given)	MEKK3 PB1 HTS 71[inhibitor], MEKK2 WT-MEK5 66[inhibitor]
CCN(Cc1ccccc1)S(=O)(=O)c1ccc(C(=O)N(CCCN(C)C)c2nc3c(C)c(C)ccc3s2)cc1	none (no result: MEKK3 PB1 HTS, MEKK2 WT-MEK5, MEKK2 mut-MEK5)
Cc1ccc(S(=O)(=O)N2CCN(c3ccc([N+](=O)[O-])c4cccnc34)CC2)cc1	Apaf1 inhib 46.6
O=C(CNC(=O)OCc1ccccc1)NC1CCCCCC1	none
CCCCCCC(=O)N=Nc1c(O)[nH]c2ccc([N+](=O)[O-])cc12	none
COc1ccc(CN2CCN(S(=O)(=O)c3ccc(F)cc3)CC2)cc1OC	MEKK3 PB1 HTS 13.0[inhibitor], MEKK2 WT-MEK5 22.0[inhibitor]
CN(C)CCCN(C(=O)c1ccc(S(=O)(=O)N2CCc3ccccc32)cc1)c1nc2ccc(Cl)cc2s1	MEKK2 WT-MEK5 181, MEKK2 mut-MEK5 33
Cc1ccc(-c2cc(C(=O)NCCCN3CCCC3)c3ccccc3n2)cc1C	MEKK2 WT-MEK5 141.0
Cc1cccc(NC(=O)CNC(=O)CSc2nc(N)cc(N)n2)c1C	none (no result: MEKK3 PB1 HTS, MEKK2 WT-MEK5, MEKK2 mut-MEK5)
Cc1ccc(C(C)C)cc1NC(=O)Nc1ccc([N+](=O)[O-])cc1	MEKK2 WT-MEK5 157.0, MEKK2 mut-MEK5 25.0
O=C(Nc1cc2cccc([N+](=O)[O-])c2oc1=O)c1cccs1	MEKK2 WT-MEK5 -8.0
O=[N+]([O-])c1ccc(-c2ccc(/C=N/Nc3nc(NCc4ccccc4)nc(N4CCOCC4)n3)o2)cc1	MEKK2 WT-MEK5 14.0
COc1ccc(NC(=O)CCCCCN2C(=O)c3cccc([N+](=O)[O-])c3C2=O)c(OC)c1	Apaf1 inhib 40.9
Cc1[nH]c2ccc(C(=O)NCCN3CCCCCC3)cc2c1C	MEKK2 WT-MEK5 135.0
COc1cc([N+](=O)[O-])ccc1NC(=O)CN1CCc2cc(OC)c(OC)cc2C1	Apaf1 inhib 44
O=C1Nc2cc(C(=O)NCCCN3CCCC3)ccc2S/C1=C/c1ccccc1F	MEKK2 WT-MEK5 138.0
Cc1ccc(SCc2cc(-c3ccc(Cl)cc3)no2)cc1	Apaf1 inhib 78.3 (no result: MEKK3 PB1 HTS, MEKK2 WT-MEK5, MEKK2 mut-MEK5)
CNC[C@H](Cc1cccc2ccccc12)NC[C@H](CCSC)NCC1CCC(C(C)(C)C)CC1 (stereo not given in full)	Apaf1 inhib 65, UBC13 polyUb 86 (no result: MEKK3 PB1 HTS, MEKK2 WT-MEK5, MEKK2 mut-MEK5)
CCS(=O)(=O)CCn1c([N+](=O)[O-])cnc1C	MEKK2 WT-MEK5 -9.0
CCC1CCCCN1CCCNC(=O)c1cc2c(=O)oc3ccc(C)cc3c2s1 (stereo not given)	MEKK2 WT-MEK5 153.0
COc1cc(NCc2ccccc2O)c2ncccc2c1	none
Cc1c(C(=O)OCc2ccc(F)cc2)sc2nc3n(c(=O)c12)CCC3	none (no result: MEKK3 PB1 HTS, MEKK2 WT-MEK5, MEKK2 mut-MEK5)
Cc1ccc(-c2cc(N)n3nc(-c4ccc(C)cc4)cc3n2)cc1	none (no result: MEKK3 PB1 HTS, MEKK2 WT-MEK5, MEKK2 mut-MEK5)
Cc1cc(C)c2sc(N(CCCN(C)C)C(=O)c3ccc(S(=O)(=O)N4CCCc5ccccc54)cc3)nc2c1	UBC13 polyUb 62 (no result: MEKK3 PB1 HTS, MEKK2 WT-MEK5, MEKK2 mut-MEK5)
O=C(CN1CCOCC1)Nc1ccccc1Sc1ccccc1	none
O=C(CCCCCn1c(=S)[nH]c2ccc(N3CCOCC3)cc2c1=O)NC1CCN(Cc2ccccc2)CC1	none
CCC(C)(C#CCN1CCCCC1)OCCC#N (stereo not given)	none
CC1CCCC(NCC(O)COC(c2ccc(F)cc2)c2ccc(F)cc2)C1C (stereo not given)	MEKK2 WT-MEK5 143
C=CCNC(=O)N1CCC(c2nc3ccccc3s2)CC1	none
CCC1=Nc2cc(C(=O)NCCN3CCCC3)ccc2Sc2ccccc21	MEKK2 WT-MEK5 135.0
Cc1cc(C)n(CCC(=O)N2CCCC(Nc3ccc(F)cc3)C2)n1 (stereo not given)	none
CCCn1c(C(C)Nc2nc(-c3ccc(Cl)c([N+](=O)[O-])c3)cs2)nc2cc(Cl)c(N3CCCCC3)cc21 (stereo not given)	none
O=C(CCC(=O)N1CCN(Cc2ccc(F)cc2)CC1)Nc1nnc(C(F)(F)F)s1	none
COc1cccc(/C=N\NC(=O)C2C(=O)NCC2c2ccccc2)c1O (stereo not given)	none
NC(=S)N=Nc1c(O)[nH]c2ccc(F)cc12	UBC13 polyUb 50.3
